Experimental data of several laboratories.
Lines come from different studies, so protocols differ.
Cell line: CCRF-CEM
Read-out: cell growth or viability

Compound	technique	time	IC50 [µM]
O=C1C(=Cc2ccccc2)CN(C(=O)CCC(=O)N2CC(=Cc3ccccc3)C(=O)C(=Cc3ccccc3)C2)CC1=Cc1ccccc1		72 h	1.21
N#Cc1cc(CCc2ccccc2)sc1N		48 h	32
O=C1C(=Cc2ccccc2)CN(C(=O)CCCCCCC(=O)N2CC(=Cc3ccccc3)C(=O)C(=Cc3ccccc3)C2)CC1=Cc1ccccc1		72 h	2.28
COc1ccc(OC)c(-c2cc(C#N)c(N)s2)c1		48 h	12
CCc1ccc(CCOc2ccc(CC3SC(=O)NC3=O)cc2)nc1 (stereo not shown)	MTT	48 h	17.9
COc1ccc(C(=O)c2cc3c(-c4ccccc4)c(OC)ccc3o2)cc1		72 h	1.5
Cc1ccc(C=C2SC(=O)N(CC(=O)Nc3ccc(Cl)cc3C(F)(F)F)C2=O)cc1	MTT	48 h	31.8
O=C1C(=Cc2ccccc2)CN(C(=O)C=CC=CC(=O)N2CC(=Cc3ccccc3)C(=O)C(=Cc3ccccc3)C2)CC1=Cc1ccccc1		72 h	39.2
COc1ccccc1CCc1cc(C#N)c(N)s1		48 h	6.8
COc1cc(OC)cc(C(=O)c2cc3c(-c4ccccc4)c(O)ccc3o2)c1		72 h	9.6
O=C1NCCc2[nH]c(-c3ccncc3)cc21			2.5
COc1ccccc1C(=O)c1cc2c(-c3ccccc3)c(OC)ccc2o1		72 h	> 50
COc1ccc(OC)c(CCc2cc(C#N)c(N)s2)c1		48 h	0.035
COc1ccc2oc(C(=O)c3ccccc3)cc2c1-c1ccccc1		72 h	> 50
O=C(CN1C(=O)SC(=Cc2ccccc2)C1=O)Nc1ccc(F)cc1F	MTT	48 h	32.3
COc1cccc(C(=O)c2cc3c(-c4ccccc4)c(OC)ccc3o2)c1		72 h	5.4
O=C(CN1C(=O)SC(=Cc2ccc(F)cc2)C1=O)Nc1cccc(C(F)(F)F)c1	MTT	48 h	30.1
CC[C@]1(O)C[C@H]2CN(CCc3c([nH]c4ccccc34)[C@@](C(=O)OC)(c3cc4c(cc3OC)N(C=O)[C@H]3[C@@](O)(C(=O)OC)[C@H](OC(C)=O)[C@]5(CC)C=CCN6CC[C@]43[C@@H]65)C2)C1	fluorescence	72 h	0.0104
CCOC(=O)c1cc(CCc2ccccc2OC)sc1N		48 h	20
CC[C@]1(O)C[C@@H]2CN(CCc3c([nH]c4ccccc34)[C@@](C(=O)OC)(c3cc4c(cc3OC)N(C)[C@H]3[C@@](O)(C(=O)OC)[C@H](OC(C)=O)[C@]5(CC)C=CCN6CC[C@]43[C@@H]65)C2)C1	MTT	72 h	0.002
O=C1C(=Cc2ccccc2)CN(C(=O)CCCC(=O)N2CC(=Cc3ccccc3)C(=O)C(=Cc3ccccc3)C2)CC1=Cc1ccccc1		72 h	2.03
CCOC(=O)c1cc(CCc2ccc(OC)cc2)sc1N		48 h	1.9
